Measurements from ChEMBL document CHEMBL1687827, “Profiling the Aspergillus fumigatus proteome in response to caspofungin” (2011).
Active and inactive are the calls of the source. The calls are words filed in the database; no cut-off is given here.

Tests used:
Aspergillus fumigatus [1] = assay: Induction of change in 60s ribosomal protein yl17-b protein level in iTRAQ114 labelled secreted fraction of drug-susceptible Aspergillus fumigatus KU80 delta-akuB at 0.12 ug/ml after 24 hrs in YPD medium by MS (MS/MS) analysis relative to control; format: functional
Method in brief: (§1)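 Conidia at 1 × 10⁵/ml grown shaking at 37°C in YPD with or without 0.12 μg/ml caspofungin; mycelia filtered at 24 or 48 h. Secreted fraction taken from the filtrate; cell wall/plasma membrane pellet recovered after French-press lysis and a 5,000 × g spin. Proteins trypsin-digested and iTRAQ-labelled, drug vs no-drug channels at each time, then 2D LC-MS/MS. Protein ratio is the median of ratios from uniquely assigned peptides after median normalization.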

Aspergillus fumigatus [2] = assay: Induction of change in carbonic anhydrase family gene expression in drug-susceptible Aspergillus fumigatus KU80 delta-akuB at 0.12 ug/ml after 24 hrs in YPD medium by microarray analysis relative to control; format: functional
Method in brief: (§2)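 Mycelia grown in YPD ± 0.12 μg/ml caspofungin (1 × 10⁵ conidia/ml, 37°C, shaking) and harvested at 24 or 48 h. Total RNA extracted, DNase-treated and quality-checked; 2 μg labelled per TIGR SOP M007 and hybridized to whole-genome arrays. Three independent experiments with dye flip (6 replicates); drug vs untreated fold change.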

Aspergillus fumigatus [3] = assay: Induction of change in sur7 protein, putative gene expression in drug-susceptible Aspergillus fumigatus KU80 delta-akuB at 0.12 ug/ml after 24 hrs in YPD medium by microarray analysis relative to control; format: functional
Method in brief: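 Mycelia grown from 1 × 10⁵ conidia/ml in YPD at 37°C, 225 rpm, with or without 0.12 μg/ml caspofungin. Total RNA extracted, DNase-treated; 2 μg labelled per TIGR SOP M007 for whole-genome array hybridization. Three independent experiments with dye flip (6 replicates); >2-fold change deemed significant.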

Aspergillus fumigatus [4] = assay: Induction of change in conserved hypothetical gene locus AFUA_5G03010 expression in drug-susceptible Aspergillus fumigatus KU80 delta-akuB at 0.12 ug/ml after 24 hrs in YPD medium by microarray analysis relative to control; format: functional; method in brief: as §2
Aspergillus fumigatus [5] = assay: Induction of change in 60s ribosomal protein L24, putative gene expression in drug-susceptible Aspergillus fumigatus KU80 delta-akuB at 0.12 ug/ml after 24 hrs in YPD medium by microarray analysis relative to control; format: functional; method in brief: as §2
Aspergillus fumigatus [6] = assay: Induction of change in 60s ribosomal protein l2 gene expression in drug-susceptible Aspergillus fumigatus KU80 delta-akuB at 0.12 ug/ml after 24 hrs in YPD medium by microarray analysis relative to control; format: functional; method in brief: as §2
Aspergillus fumigatus [7] = assay: Induction of change in 40S ribosomal protein S3Ae protein level in iTRAQ114 labelled cell wall fraction of drug-resistant Aspergillus fumigatus EMFR-S678P at 0.12 ug/ml after 24 hrs in YPD medium by MS (MS/MS) analysis relative to control; format: functional
Method in brief: (§3)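 Conidia at 1 × 10⁵/ml were grown at 37°C, shaking at 225 rpm, in YPD with or without 0.12 μg/ml caspofungin for 24 or 48 h. The culture filtrate was kept as the secreted fraction. Mycelia were lysed by French press in HEPES/glycerol/EDTA/PMSF/DTT buffer, and the 5,000 × g pellet was washed to give CW/PM. Proteins were reduced, alkylated and trypsin-digested at 37°C overnight, then iTRAQ-labelled and run by 2D LC-MS/MS. Ratios are the median of unique-peptide ratios, median-normalized, versus the no-drug control.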

Aspergillus fumigatus [8] = assay: Antifungal activity against drug-susceptible Aspergillus fumigatus KU80 delta-akuB assessed as change in hyphal morphology by RPMI medium; format: functional; conditions: read-out: MEC
Method in brief: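 CLSI M38-A2 broth microdilution, run in triplicate in RPMI or YPD medium as the line specifies. Caspofungin was dissolved in sterile water. The minimum effective concentration (MEC) was the lowest concentration giving a significant change in hyphal morphology visible to the eye.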

Aspergillus fumigatus [9] = assay: Antifungal activity against drug-susceptible Aspergillus fumigatus KU80 delta-akuB assessed as change in hyphal morphology by YPD medium; format: functional; conditions: read-out: MEC
Method in brief: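 Broth microdilution per CLSI M38-A2, in triplicate, in YPD broth (2% yeast extract, 4% peptone, 4% dextrose); minimum effective concentration read as the lowest drug concentration giving a significant change in hyphal morphology visible by eye. Caspofungin dissolved in sterile water.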

Aspergillus fumigatus [10] = assay: Induction of change in ATP citrate lyase, subunit 1, putative protein level in iTRAQ114 labelled secreted fraction of drug-resistant Aspergillus fumigatus EMFR-S678P at 0.12 ug/ml after 24 hrs in YPD medium by MS (MS/MS) analysis relative to control; format: functional; method in brief: as §3
Aspergillus fumigatus [11] = assay: Induction of change in 60S ribosomal protein L27e protein level in iTRAQ-118 labelled cell wall fraction of drug-resistant Aspergillus fumigatus EMFR-S678P at 0.12 ug/ml after 24 hrs in YPD medium by MS (MS/MS) analysis relative to control; format: functional; method in brief: as §3
Aspergillus fumigatus [12] = assay: Induction of change in nascent polypeptide-associated complex (NAC) subunit, putative protein level in iTRAQ-116 labelled secreted fraction of drug-resistant Aspergillus fumigatus EMFR-S678P at 0.12 ug/ml after 48 hrs in YPD medium by MS (MS/MS) analysis relative to control; format: functional, organism-based; method in brief: as §3
Aspergillus fumigatus [13] = assay: Induction of change in alanine aminotransferase, putative protein level in iTRAQ-116 labelled secreted fraction of drug-resistant Aspergillus fumigatus EMFR-S678P at 0.12 ug/ml after 48 hrs in YPD medium by MS (MS/MS) analysis relative to control; format: functional, organism-based; method in brief: as §3
Aspergillus fumigatus [14] = assay: Induction of change in extracellular conserved serine-rich protein level in iTRAQ-116 labelled secreted fraction of drug-resistant Aspergillus fumigatus EMFR-S678P at 0.12 ug/ml after 48 hrs in YPD medium by MS (MS/MS) analysis relative to control; format: functional; method in brief: as §3
Aspergillus fumigatus [15] = assay: Induction of change in allergen Asp F3 protein level in iTRAQ-116 labelled secreted fraction of drug-resistant Aspergillus fumigatus EMFR-S678P at 0.12 ug/ml after 48 hrs in YPD medium by MS (MS/MS) analysis relative to control; format: functional; method in brief: as §3
Aspergillus fumigatus [16] = assay: Induction of change in 40S ribosomal protein S3Ae protein level in iTRAQ114 labelled cell wall fraction of drug-susceptible Aspergillus fumigatus KU80 delta-akuB at 0.12 ug/ml after 24 hrs in YPD medium by MS (MS/MS) analysis relative to control; format: functional; method in brief: as §1
Aspergillus fumigatus [17] = assay: Induction of change in translation elongation factor eEF-3, putative protein level in iTRAQ-118 labelled cell wall fraction of drug-susceptible Aspergillus fumigatus KU80 delta-akuB at 0.12 ug/ml after 24 hrs in YPD medium by MS (MS/MS) analysis relative to control; format: functional
Method in brief: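 Conidia (1 × 10⁵/ml) grown in YPD, 37°C, 225 rpm, ± 0.12 μg/ml caspofungin; filtrate taken as secreted fraction, French-press lysate 5,000 × g pellet as cell wall/plasma membrane. Trypsin digests 8-plex iTRAQ-labelled (drug-free channels as references), pooled, 2D-chromatography, MS/MS. Median-normalized; protein ratio = median of unique-peptide ratios, log2 normalized.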

## CC[C@H](C)C[C@H](C)CCCCCCCCC(=O)N[C@H]1C[C@@H](O)[C@@H](NCCN)NC(=O)[C@@H]2[C@@H](O)CCN2C(=O)[C@H]([C@H](O)CCN)NC(=O)[C@H]([C@H](O)[C@@H](O)c2ccc(O)cc2)NC(=O)[C@@H]2C[C@@H](O)CN2C(=O)[C@H]([C@@H](C)O)NC1=O [CASPOFUNGIN]
Aspergillus fumigatus [1]
  fold change (FC): -1
Aspergillus fumigatus [2]
  fold change (FC): -6.5
Aspergillus fumigatus [3]
  fold change (FC): -5.2
Aspergillus fumigatus [4]
  fold change (FC): 5.6
Aspergillus fumigatus [5]
  fold change (FC): 3.5
Aspergillus fumigatus [6]
  fold change (FC): 3.9
Aspergillus fumigatus [7]
  fold change (FC): 1.07
Aspergillus fumigatus [8]
  minimal effective concentration: 0.25 µg/mL
Aspergillus fumigatus [9]
  minimal effective concentration: 0.19 µg/mL
Aspergillus fumigatus [10]
  fold change (FC): -1.07
Aspergillus fumigatus [11]
  fold change (FC): -1.15
Aspergillus fumigatus [12]
  Activity: inactive
Aspergillus fumigatus [13]
  Activity: inactive
Aspergillus fumigatus [14]
  fold change (FC): -1.07
Aspergillus fumigatus [15]
  fold change (FC): -1.52
Aspergillus fumigatus [16]
  fold change (FC): 2.3
Aspergillus fumigatus [17]
  fold change (FC): 2.1
